Results on six compounds are retold here after ChEMBL document CHEMBL4393712, “Discovery of chalcone-modified estradiol analogs as antitumour agents that Inhibit tumour angiogenesis and epithelial to mesenchymal transition” (Eur J Med Chem, 2019).

Active and inactive are the calls of the source. No cut-off for these calls is given here.

One series has as its system K562. As to the kind of experiment: Anticancer activity against human K562 cells measured after 48 hrs by SRB assay. Format: functional. Conditions: K562, 48 h. Background: The SRB assay estimates cell density from bound dye.
Another series concerns SR. Put plainly: Anticancer activity against human SR cells measured after 48 hrs by SRB assay. Format: functional.
The subject of the next series is CCRF-CEM. Put plainly: Anticancer activity against human CCRF-CEM cells measured after 48 hrs by SRB assay. Format: functional.
The next series concerns RPMI-8226. Put plainly: Anticancer activity against human RPMI8226 cells measured after 48 hrs by SRB assay. Format: functional. Conditions: RPMI-8226, 48 h.
The next series concerns Chorioallantoic membrane. Put plainly: Antiangiogenic activity in chicken chorioallantoic membrane assessed as reduction in neovascularization at 50 ug/ml measured after 72 hrs by CAM assay. Format: functional. Conditions: Gallus gallus. The gist of the method:
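Fertilized chicken eggs incubated 6 days at 37 °C; shell windowed and CAM treated (compounds and controls at […] as printed; saline vehicle control). Eggs re-incubated humidified; membranes fixed and harvested after 72 h. Angiogenesis scored by counting blood vessels and imaging neovascular zones; ten eggs per group.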

Series [1] can be described thus: Hepatotoxicity in nude mouse xenografted with human MCF7 cells assessed as increase in serum alkaline phosphatase level at 45 mg/kg/day, ip administered for 21 days by biochemical automatic analyzer. Format: toxicity, organism-based. The note with it: in vivo, 504 h.
In a further series the test system is A549. As to the kind of experiment: Antitumour activity against human A549 cells assessed as cell growth inhibition measured after 72 hrs by SRB assay. Format: functional, cell-based. The note with it: A549, 72 h. The method, boiled down: (§1)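 Exponentially growing cells trypsinized, seeded at 5 × 10^4 cells/mL in 96-well plates, cultured overnight, then exposed to compounds for 72 h. Cells fixed with 10% TCA 1 h, stained with SRB 15 min, dye dissolved in Tris-HCl, absorbance read; 50% growth-inhibitory concentration calculated.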

The test system of a further series is ECa-109 cell line. Put plainly: Antitumour activity against human EC109 cells assessed as cell growth inhibition measured after 72 hrs by SRB assay. Format: functional, cell-based. Conditions: ECa-109, 72 h. The gist of the method: as §1
Series [2] is described as follows: Hepatotoxicity in nude mouse xenografted with human MCF7 cells assessed as increase in serum aspartate transaminase level at 45 mg/kg/day, ip administered for 21 days by automatic biochemical analyzer. Format: toxicity, organism-based. Conditions: in vivo, 504 h. (In general: Xenograft models place foreign cells or tissue in a host animal.)
Another series concerns SK-N-SH. As to the kind of experiment: Antitumour activity against human SK-N-SH cells assessed as cell growth inhibition measured after 72 hrs by SRB assay. Format: functional, cell-based. The method, boiled down: as §1
The nature of series [3]: Toxicity in nude mouse xenografted with human MCF7 cells assessed as liver edema at 45 mg/kg/day, ip administered for 21 days by HE staining analysis. Conditions: in vivo, 504 h. Format: organism-based.
A further series deals with SMMC-7721. Put plainly: Antitumour activity against human SMMC7721 cells assessed as cell growth inhibition measured after 72 hrs by SRB assay. Format: functional, cell-based. Conditions: SMMC-7721, 72 h. The gist of the method:
as §1

A further series deals with GES1. Put plainly: Cytotoxicity against human GES-1 cells assessed as reduction in cell viability measured after 48 to 72 hrs by MTT assay. Format: cell-based. The gist of the method:
(§2)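 Cells seeded at 3 × 10^3 per well in 96-well plates, incubated overnight, then given fresh medium with a range of drug concentrations for 48 h or 72 h. MTT added (final 500 µg/mL) for 4 h, formazan dissolved in DMSO, absorbance at 570 nm; IC50 derived. Mean ± SD of 3 independent tests.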

A further series has as its system B16. Put plainly: Antitumour activity against mouse B16 cells assessed as cell growth inhibition measured after 72 hrs by SRB assay. Format: functional, cell-based. Conditions: B16, 72 h. The method, boiled down:
as §1

The subject of series [4] is MGC-803. Put plainly: Cytotoxicity against human MGC803 cells assessed as reduction in cell viability measured after 48 to 72 hrs by MTT assay. Format: cell-based. The method, boiled down:
as §2
(Formazan colour is commonly taken as a measure of viable cells.)

Series [5] is described as follows: Hepatotoxicity in nude mouse xenografted with human MCF7 cells assessed as increase in serum alanine transaminase level at 45 mg/kg/day, ip administered for 21 days by biochemical automatic analyzer. The note with it: in vivo, 504 h. Format: toxicity, organism-based.
Series [6] relates to MGC-803. As to the kind of experiment: Antitumour activity against human MGC803 cells assessed as cell growth inhibition measured after 72 hrs by SRB assay. Format: functional, cell-based. Conditions: MGC-803, 72 h. The gist of the method:
as §1

The next series deals with HUVEC. As to the kind of experiment: Cytotoxicity against HUVEC assessed as reduction in cell viability measured after 48 to 72 hrs by MTT assay. Format: cell-based. The note with it: human. The method, boiled down: as §2
The test system of a further series is PC-3. As to the kind of experiment: Cytotoxicity against human PC3 cells assessed as reduction in cell viability measured after 48 to 72 hrs by MTT assay. Format: cell-based. The gist of the method:
as §2

Series [7] is described as follows: Toxicity in nude mouse xenografted with human MCF7 cells assessed as decrease in body weight at 45 mg/kg/day, ip administered for 21 days. Format: organism-based. Conditions: in vivo, 504 h. The gist of the method:
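Nude mice (male/female, 4–6 weeks) injected subcutaneously in right forelimb with 5 × 10^7 MCF-7 cells in 200 µL saline; at mean tumour 100 mm3 randomized (n = 5/group): saline 0.2 mL/day, 22.5 or 45 mg/kg/day ip for 21 days. Body weight and tumour volume (length × width²/2) every other day; tumours weighed at day 21.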

The next series concerns U-251. Put plainly: Antiproliferative activity against human U251 cells measured after 48 hrs by SRB assay. The note with it: U-251, 48 h. Format: functional.
Another series concerns HCT-116. Put plainly: Antiproliferative activity against human HCT116 cells measured after 48 hrs by SRB assay. Format: functional. Conditions: HCT-116, 48 h.
A further series has as its system MDA-MB-435. As to the kind of experiment: Antiproliferative activity against human MDA-MB-435 cells measured after 48 hrs by SRB assay. Format: functional. Conditions: MDA-MB-435, 48 h.
In another series the test system is NCI-H460. Put plainly: Antiproliferative activity against human NCI-H460 cells measured after 48 hrs by SRB assay. The note with it: NCI-H460, 48 h. Format: functional.
The test system of a further series is HEK293. As to the kind of experiment: Cytotoxicity against human HEK293 cells measured after 48 to 72 hrs by MTT assay. Format: cell-based. The method, boiled down: as §2
Series [8] in a line: Solubility of the compound in water. Format: physicochemical. The note with it: buffer.
The next series deals with MCF7. As to the kind of experiment: Antiproliferative activity against human MCF7 cells measured after 72 hrs by MTT assay. Conditions: MCF7, 72 h. Format: functional, cell-based.
A further series relates to MDA-MB-231. Put plainly: Antiproliferative activity against human MDA-MB-231 cells measured after 72 hrs by MTT assay. Format: functional, cell-based. Conditions: MDA-MB-231, 72 h.
The next series has as its system HeLa. Put plainly: Antiproliferative activity against human HeLa cells measured after 72 hrs by MTT assay. Format: functional, cell-based.

Take `CN1CCN(C(=O)COc2ccc(/C=C3\C[C@H]4[C@@H]5CC=C6CC(Cl)CC[C@]6(C)[C@H]5CC[C@]4(C)C3=O)cc2)CC1` (stereo partly specified): the GI50 (commonly the concentration at which growth is held to half of that of the control) with K562 came out at 2.61 µM; in the series on SR it was 1.79 µM; in the series with CCRF-CEM, 3.94 µM; with RPMI-8226, 6.9 µM.
With `COc1cc2c(cc1O)CC[C@@H]1[C@@H]2CC[C@]2(C)[C@@H](O)CC[C@@H]12` [2-METHOXYESTRADIOL], in the series with Chorioallantoic membrane, the inhibition entry is “Active”. Besides, the Activity result (in [1]; in series [2]; in series [3]; with GES1; in the series with MGC-803 [4]; in [5]) was “Toxic” in each case. The Activity result (in the series with HUVEC; in the series on PC-3; in [7]) was “Toxic” throughout. Besides, the IC50 (in general, the concentration at which inhibition is half-maximal) in the series with A549 came out at 1.1 µM; in the series with ECa-109 cell line it was 4.1 µM; in the series on SK-N-SH, 1.6 µM; in the series on SMMC-7721, 8.4 µM; in the series on B16, 3.4 µM; with MGC-803 [6] it was 4 µM.
On to `C=C1CC[C@H]2[C@@H]3CCc4cc(O)c(/C=C/C(=O)c5cc(OC)c(OC)c(OC)c5)cc4[C@H]3CC[C@]12C`, for which the GI50 in the series on U-251 worked out at 1.4 µM; in the series with HCT-116 it was 1.6 µM; with MDA-MB-435, 1.6 µM; in the series with NCI-H460 it was 2.6 µM.
Regarding `COc1cc2c(cc1O)CC[C@@H]1[C@@H]2CC[C@]2(C)C(=O)/C(=C/c3ccc(Br)cc3)C[C@@H]12`, the inhibition entry with Chorioallantoic membrane is “Active”. Further, the IC50 came out at 39.4 µM in the series with A549; 48.9 µM in the series with HEK293; 17.6 µM in the series on ECa-109 cell line; 42 µM with SK-N-SH; 0.1 µM in the series on SMMC-7721; 2.6 µM in the series with B16. Also, in the series with MGC-803 [6], the IC50 is 14.1 µM. Also, the solubility entry in [8] is given as “Soluble”.
As for `C[C@]12CC[C@H]3[C@@H](CCC4=CC(=O)CC[C@@]43C)[C@@H]1CC[C@@H]2C(=O)/C=C/c1ccc(F)cc1`, the IC50 with MCF7 and in the series with MDA-MB-231 was 2 µM throughout.
`C[C@]12CC[C@@H]3c4ccc(O)cc4CC[C@H]3[C@@H]1C/C(=N\O)C2=O` showed an IC50 with HeLa of 4.41 µM.
